Tests used:
[1] = tested on: HEp-2; assay: Cytotoxicity against H.Ep cells; type: functional, cell-based; settings: Homo sapiens
Summary of the method: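 H.Ep.-2 human cell culture cytotoxicity screen. Value is the drug concentration that inhibits cell growth to 50% of untreated controls.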

[2] = tested on: P388; assay: Percent increase in life span of P388 leukemia cells (10e6) infected(ip) mice at dose of 400 (400) mg/kg, ip: day 1 only; type: functional, Mus musculus
[3] = species: Bos taurus; assay: Kinetic parameter in calf intestine adenosine deaminase.; type: ADME; settings: cattle, in vitro
[4] = tested on: P388; assay: Percent increase in life span of P388 leukemia cells (10e6) infected(ip) mice at dose of 50 (200) mg/kg, ip: qd 1-5 schedule.
[5] = tested on: HEp-2; assay: Cytotoxicity against H.Ep cells in the presence of 0.1 ug/mL pentostatin.; type: functional, cell-based; settings: Homo sapiens
Summary of the method: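 H.Ep.-2 cell culture cytotoxicity screen with pentostatin at 0.1 µg/mL in the medium. Value is the drug concentration that inhibits cell growth to 50% of controls.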

[6] = tested on: P388; assay: Percent increase in life span of P388 leukemia cells (10e6) infected(ip) mice at dose of 50 (400) mg/kg, ip: qd 1-5 schedule.; type: functional, Mus musculus
[7] = tested on: P388; assay: Percent increase in life span of P388 leukemia cells (10e6) infected(ip) mice at dose of 6(50) mg/kg, ip: qd 1-9 schedule.; type: functional, Mus musculus

Row | Vmax [3] [µM/min/mg] | Compound | IC50 [1] [µM] | further results
1 |  | Nc1nc(N)c2nn(C3O[C@H](CO)[C@@H](O)[C@H]3O)nc2n1 (some centres undefined) | > 75 | ILS [2]: 0%
2 |  | CS(=O)(=O)c1nc(N)c2nn(C3O[C@H](CO)[C@@H](O)[C@H]3O)nc2n1 (some centres undefined) | 22 | 
3 |  | CSc1nc(N)c2nn(C3O[C@H](CO)[C@@H](O)[C@H]3O)nc2n1 (some centres undefined) | 25 | 
4 |  | CS(=O)(=O)c1nc(N)c2nnn(C3O[C@H](CO)[C@@H](O)[C@H]3O)c2n1 (some centres undefined) | 14 | ILS [6]: 38%
5 | 94 | Nc1ncnc2c1ncn2[C@@H]1O[C@H](CO)[C@@H](O)[C@@H]1O [VIDARABINE] |  | 
6 |  | Nc1nc(O)c2nnn(C3O[C@H](CO)[C@@H](O)[C@H]3O)c2n1 (some centres undefined) | 2 | 
7 | 27 | COc1ncnc2c1nnn2[C@@H]1O[C@H](CO)[C@@H](O)[C@H]1O |  | 
8 | 435 | Nc1ncnc2c1ncn2[C@@H]1O[C@H](CO)[C@@H](O)[C@H]1O [ADENOSINE] |  | 
9 |  | Nc1nc(F)nc2nn(C3O[C@H](CO)[C@@H](O)[C@H]3O)nc12 (some centres undefined) | > 75 | 
10 |  | Nc1nc(F)nc2c1nnn2[C@H]1C[C@H](O)[C@@H](CO)O1 | 70 | 
11 |  | CSc1nc(N)c2nnn(C3O[C@H](CO)[C@@H](O)[C@H]3O)c2n1 (some centres undefined) | > 130 | 
12 |  | Nc1nc(O)c2[nH]nnc2n1 [8-AZAGUANINE] | 2 | 
13 | 1500 | Nc1ncnc2c1nnn2[C@@H]1O[C@H](CO)[C@@H](O)[C@H]1O | 0.7 | IC50 [5]: < 0.02 µM
14 | 119 | Nc1nc(N)c2ncn([C@@H]3O[C@H](CO)[C@@H](O)[C@H]3O)c2n1 |  | 
15 |  | CCOc1nc(N)c2nnn(C3O[C@H](CO)[C@@H](O)[C@H]3O)c2n1 (some centres undefined) | > 75 | 
16 | 2 | COc1ncnc2c1ncn2[C@@H]1O[C@H](CO)[C@@H](O)[C@@H]1O |  | 
17 | 2000 | Nc1ncnc2c1nnn2[C@H]1C[C@H](O)[C@@H](CO)O1 | 10 | IC50 [5]: > 25 µM
18 | 75 | Nc1ncnc2c1nnn2[C@@H]1O[C@H](CO)[C@@H](O)[C@@H]1O |  | 
19 |  | Nc1nc(O)nc2nn(C3O[C@H](CO)[C@@H](O)[C@H]3O)nc12 (some centres undefined) | > 75 | 

Row | Compound | Vmax [3] [µM/min/mg] | IC50 [1] [µM] | further results
20 | Nc1nc(F)nc2c1nnn2C1O[C@H](CO)[C@@H](O)[C@H]1O (some centres undefined) | 5 | 2 | ILS [4]: 21%; IC50 [5]: 2 µM
21 | Nc1nc(F)nc2c1ncn2[C@@H]1O[C@H](CO)[C@@H](O)[C@H]1O | 0.78 |  | 
22 | Nc1nc(N)c2nnn([C@@H]3O[C@H](CO)[C@@H](O)[C@H]3O)c2n1 | 23 | 0.7 | ILS [7]: 25%; IC50 [5]: > 20 µM
